Data taken from article PMC5663466 (Journal of proteome research, 2017).

Legend:
[1] = system: tyrosine and serine/threonine kinases; conditions: cited from earlier work
[2] = system: protein and lipid kinases in HeLa cell lysate; assay: Affinity pulldown-soluble competition in duplex SILAC-labeled HeLa cell lysate; type: binding, human; conditions: 50 μM soluble competitor against affinity matrix 7
Summary of the method: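 HeLa cells SILAC-labelled for ≥5 doublings in Lys/Arg-free DMEM with 10% dialysed FBS, 200 μg/ml proline and 0.2 mM light or heavy Lys/Arg, then lysed in modified RIPA buffer. Lysate (300 μg, 2 mg/ml) was pre-incubated 20 min at 4°C with DMSO or test compound (1% DMSO final), then pulled down 3 h at 4°C. SILAC channel beads were combined after washing, digested on-bead with LysC then trypsin, and run as single-shot nanoLC-MS/MS.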

| Structure (SMILES) | number of tyrosine and serine/threonine kinases inhibited [1] | number of protein and lipid kinases with specific interaction [2] |
| --- | --- | --- |
| Cc1nc(Nc2ncc(C(=O)Nc3c(C)cccc3Cl)s2)cc(N2CCN(CCO)CC2)n1 [dasatinib] | over 30 |  |
| COc1cc2c(Oc3ccc(NC(=O)C4(C(=O)Nc5ccc(F)cc5)CC4)cc3F)ccnc2cc1OCCCN1CCOCC1 [foretinib] |  | 29 |
